≈ marks a conversion by molar mass, not a printed value. Where “and” joins values, the source holds several entries; their conditions need not be identical. Equal values may be shown once. Starred links: 1 amine or outer side, 2 acyl side, 3 side chain; linkers in the order of their positions; H or OH if unused. Non-standard residues stand in square brackets, D forms with d. Residues, ends and D or L forms follow the SMILES beside them. *: point of attachment. Phe(4-NH(5-NH2triazol-3-yl)) = Nc1nc(Nc2ccc(C[C@H](N)C(=O)O)cc2)n[nH]1; dNva(5-oxo-5-(4-MeOPh)) = COc1ccc(C(=O)CC[C@@H](N)C(=O)O)cc1; X1 = Nc1nc(Nc2ccc(C[C@@H](N[*:1])C(=O)[*:2])cc2)n[nH]1; d(hArg(Et2)) = CCN=C(NCC)NCCCC[C@@H](N)C(=O)O; hArg(Et2) = CCN=C(NCC)NCCCC[C@H](N)C(=O)O; Triazol3yl(1,2,4-5-NH2) = Nc1nc(*)n[nH]1; dPhe(4-Cl) = N[C@H](Cc1ccc(Cl)cc1)C(=O)O; d2Nal = N[C@H](Cc1ccc2ccccc2c1)C(=O)O; Lys(iPr) = CC(C)NCCCC[C@H](N)C(=O)O; NMeY = CN[C@@H](Cc1ccc(O)cc1)C(=O)O; dCit = NC(=O)NCCC[C@@H](N)C(=O)O; d3Pal = N[C@H](Cc1cccnc1)C(=O)O; NMeL = CN[C@@H](CC(C)C)C(=O)O; Nicotinoyl = O=C(c1cccnc1)*; dOrn = NCCC[C@@H](N)C(=O)O; Orn = NCCC[C@H](N)C(=O)O
Legend:
Rattus norvegicus [1] = species on record: Rattus norvegicus; test: Antiovulatory activity measured in rat; type: functional; set-up: unit: ug/rat
Outline: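 Corbin–Beattie rat antiovulatory assay. Cycling female rats of 250-300 g were given a single sc injection of peptide at noon on proestrus. Vehicle was saline or 5% DMSO in saline (200 μL), or corn oil where flagged. Result is expressed as dose in μg/rat with the number of rats ovulating over the number treated.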

Rattus norvegicus [2] = species on record: Rattus norvegicus; test: The compound was tested in vitro for the histamine release; type: functional; conditions: read-out: ED50 (the source's name)
Homo sapiens = species on record: Homo sapiens; test: In vitro antagonistic potency relative to Ac-delta-3-Pro1-(D)Fpa2-(D)Trp3,6]GnRH; type: functional
Outline: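 Cultured rat pituitary cells. Peptides were scored for inhibition of GnRH-mediated LH secretion, and potency is expressed relative to the standard antagonist [Ac-Δ3-Pro1,DFpa2,DTrp3,6]GnRH (= 1.0).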

[3] = Retention time of the compound; type: ADME
Outline: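 Peptide (0.5 mg/mL, 10 μL) was loaded in TEAP pH 7.0/CH3CN (76/24), acidified with H3PO4 where insoluble. Elution used a 30-48% CH3CN gradient over 30 min at 1.5 mL/min. Retention time is reported in minutes.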

Row | Structure (SMILES) | AOA (Rattus norvegicus [1]) | EC50 (Rattus norvegicus [2]) [µg/mL] | Potency (Homo sapiens) | RT [3] [min]
1 | CC(=O)N[C@H](Cc1ccc2ccccc2c1)C(=O)N[C@H](Cc1ccc(Cl)cc1)C(=O)N[C@H](Cc1cccnc1)C(=O)N[C@@H](CO)C(=O)N[C@@H](CCCCNc1n[nH]c(N)n1)C(=O)N[C@H](CCCCNc1n[nH]c(N)n1)C(=O)N[C@@H](CC(C)C)C(=O)N[C@@H](CCCCNC(C)C)C(=O)N1CCC[C@H]1C(=O)NCC(N)=O | 1 and 2.5 | 66 (≈ 43.1 µM) | 0.12 | –
2 | CC(=O)N[C@H](Cc1ccc2ccccc2c1)C(=O)N[C@H](Cc1ccc(Cl)cc1)C(=O)N[C@H](Cc1cccnc1)C(=O)N[C@@H](CO)C(=O)N[C@@H](CCCN=C(N)N)C(=O)N[C@H](Cc1cccnc1)C(=O)N[C@@H](CC(C)C)C(=O)N[C@@H](CCCN=C(N)N)C(=O)N1CCC[C@H]1C(=O)N[C@H](C)C(N)=O | 0.5 and 1 | 2.9 (≈ 2.05 µM) | 0.91 | –
3 | CC(=O)N[C@H](Cc1ccc2ccccc2c1)C(=O)N[C@H](Cc1ccc(Cl)cc1)C(=O)N[C@H](Cc1cccnc1)C(=O)N[C@@H](CO)C(=O)N[C@@H](Cc1ccc(O)cc1)C(=O)N[C@H](Cc1cccnc1)C(=O)N[C@@H](CC(C)C)C(=O)N[C@@H](CCCCNC(C)C)C(=O)N1CCC[C@H]1C(=O)N[C@H](C)C(N)=O [listing 1 of 2 here] | – | – | – | 16.3
4 | CC(=O)N[C@H](Cc1ccc2ccccc2c1)C(=O)N[C@H](Cc1ccc(Cl)cc1)C(=O)N[C@H](Cc1cccnc1)C(=O)N[C@@H](CO)C(=O)N[C@@H](Cc1ccc(O)cc1)C(=O)N[C@H](Cc1cccnc1)C(=O)N[C@@H](CC(C)C)C(=O)N[C@@H](CCCCNC(C)C)C(=O)N1CCC[C@H]1C(=O)N[C@H](C)C(N)=O [listing 2 of 2 here] | 1 and 2.5 | 34 (≈ 23.7 µM) | 1.3 | –
5 | CC(=O)N[C@H](Cc1ccc2ccccc2c1)C(=O)N[C@H](Cc1ccc(Cl)cc1)C(=O)N[C@H](Cc1cccnc1)C(=O)N[C@@H](CO)C(=O)N[C@@H](CCCCNC(=O)c1cccnc1)C(=O)N[C@H](CCCCNC(=O)c1cccnc1)C(=O)N[C@@H](CC(C)C)C(=O)N[C@@H](CCCCNC(C)C)C(=O)N1CCC[C@H]1C(=O)N[C@H](C)C(N)=O (Ac-[d2Nal][dPhe(4-Cl)][d3Pal]SK(Nicotinoyl)[dK](Nicotinoyl)L[Lys(iPr)]P[dA]-NH2) | 1 and 1.5 | > 300 | 0.66 | –
6 | CC(=O)N[C@H](Cc1ccc2ccccc2c1)C(=O)N[C@H](Cc1ccc(Cl)cc1)C(=O)N[C@H](Cc1cccnc1)C(=O)N[C@@H](CO)C(=O)N[C@@H](CCCCNc1n[nH]c(N)n1)C(=O)N[C@H](CCCCNc1n[nH]c(N)n1)C(=O)N[C@@H](CC(C)C)C(=O)N[C@@H](CCCCNC(C)C)C(=O)N1CCC[C@H]1C(=O)N[C@H](C)C(N)=O (Ac-[d2Nal][dPhe(4-Cl)][d3Pal]SK(Triazol3yl(1,2,4-5-NH2))[dK](Triazol3yl(1,2,4-5-NH2))L[Lys(iPr)]P[dA]-NH2) | 2 | 139 (≈ 90 µM) | 0.23 | –
7 | COc1ccc(C(=O)CC[C@@H](NC(=O)[C@H](CCCN=C(N)N)NC(=O)[C@H](CO)NC(=O)[C@@H](Cc2cccnc2)NC(=O)[C@@H](Cc2ccc(Cl)cc2)NC(=O)[C@@H](Cc2ccc3ccccc3c2)NC(C)=O)C(=O)N[C@@H](CC(C)C)C(=O)N[C@@H](CCCN=C(N)N)C(=O)N2CCC[C@H]2C(=O)N[C@H](C)C(N)=O)cc1 (Ac-[d2Nal][dPhe(4-Cl)][d3Pal]SR[dNva(5-oxo-5-(4-MeOPh))]LRP[dA]-NH2) | 0.5 and 1.5 | 1.8 (≈ 1.21 µM) | 1 | –
8 | CCN=C(NCC)NCCCC[C@H](NC(=O)[C@H](CC(C)C)NC(=O)[C@@H](CCCCNC(=NCC)NCC)NC(=O)[C@H](Cc1ccc(O)cc1)NC(=O)[C@H](CO)NC(=O)[C@@H](Cc1cccnc1)NC(=O)[C@@H](Cc1ccc(Cl)cc1)NC(=O)[C@@H](Cc1ccc2ccccc2c1)NC(C)=O)C(=O)N1CCC[C@H]1C(=O)N[C@H](C)C(N)=O (Ac-[d2Nal][dPhe(4-Cl)][d3Pal]SY[d(hArg(Et2))]L[hArg(Et2)]P[dA]-NH2) | 2.5 | 11 (≈ 7 µM) | 2.17 | –
9 | CC(=O)N[C@H](Cc1ccc2ccccc2c1)C(=O)N[C@H](Cc1ccc(Cl)cc1)C(=O)N[C@H](Cc1cccnc1)C(=O)N[C@@H](CO)C(=O)N[C@@H](Cc1ccc(O)cc1)C(=O)N[C@H](CCCNC(N)=O)C(=O)N[C@@H](CC(C)C)C(=O)N[C@@H](CCCNC(=N)N)C(=O)N1CCC[C@H]1C(=O)N[C@H](C)C(N)=O (Ac-[d2Nal][dPhe(4-Cl)][d3Pal]SY[dCit]LRP[dA]-NH2) | – | – | – | 10.1
10 | CC(=O)N[C@H](Cc1ccc2ccccc2c1)C(=O)N[C@H](Cc1ccc(Cl)cc1)C(=O)N[C@H](Cc1cccnc1)C(=O)N[C@@H](CO)C(=O)N[C@@H](Cc1ccc(O)cc1)C(=O)N[C@H](CCCNC(N)=O)C(=O)N[C@@H](CC(C)C)C(=O)N[C@@H](CCCN=C(N)N)C(=O)N1CCC[C@H]1C(=O)N[C@H](C)C(N)=O (Ac-[d2Nal][dPhe(4-Cl)][d3Pal]SY[dCit]LRP[dA]-NH2) | 1 and 2 | 2.1 (≈ 1.47 µM) | 1.56 | –
11 | CC(=O)N[C@H](Cc1ccc2ccccc2c1)C(=O)N[C@H](Cc1ccc(Cl)cc1)C(=O)N[C@H](Cc1cccnc1)C(=O)N[C@@H](CO)C(=O)N(C)[C@@H](Cc1ccc(O)cc1)C(=O)N[C@H](CCCCNC(=O)c1cccnc1)C(=O)N[C@@H](CC(C)C)C(=O)N[C@@H](CCCCNC(C)C)C(=O)N1CCC[C@H]1C(=O)N[C@H](C)C(N)=O (Ac-[d2Nal][dPhe(4-Cl)][d3Pal]S[NMeY][dK](Nicotinoyl)L[Lys(iPr)]P[dA]-NH2) | – | 22 (≈ 14.3 µM) | 1.42 | –
12 | CC(=O)N[C@H](Cc1ccc2ccccc2c1)C(=O)N[C@H](Cc1ccc(Cl)cc1)C(=O)N[C@H](Cc1cccnc1)C(=O)N[C@@H](CO)C(=O)N[C@@H](CCCNc1n[nH]c(N)n1)C(=O)N[C@H](CCCNc1n[nH]c(N)n1)C(=O)N[C@@H](CC(C)C)C(=O)N[C@@H](CCCCNC(C)C)C(=O)N1CCC[C@H]1C(=O)N[C@H](C)C(N)=O (Ac-[d2Nal][dPhe(4-Cl)][d3Pal]S[Orn](Triazol3yl(1,2,4-5-NH2))[dOrn](Triazol3yl(1,2,4-5-NH2))L[Lys(iPr)]P[dA]-NH2) | 2 | 158 (≈ 104 µM) | 0.2 | –
13 | CC(=O)N[C@H](Cc1ccc2ccccc2c1)C(=O)N[C@H](Cc1ccc(Cl)cc1)C(=O)N[C@H](Cc1cccnc1)C(=O)N[C@@H](CO)C(=O)N[C@@H](Cc1ccc(Nc2n[nH]c(N)n2)cc1)C(=O)N[C@H](Cc1ccc(Nc2n[nH]c(N)n2)cc1)C(=O)N[C@@H](CC(C)C)C(=O)N[C@@H](CCCCNC(C)C)C(=O)N1CCC[C@H]1C(=O)NCC(N)=O (Ac-[d2Nal][dPhe(4-Cl)][d3Pal]S[Phe(4-NH(5-NH2triazol-3-yl))][X1]L[Lys(iPr)]PG-NH2) [listing 1 of 2 here] | – | – | – | 8.45
14 | CC(=O)N[C@H](Cc1ccc2ccccc2c1)C(=O)N[C@H](Cc1ccc(Cl)cc1)C(=O)N[C@H](Cc1cccnc1)C(=O)N[C@@H](CO)C(=O)N[C@@H](Cc1ccc(Nc2n[nH]c(N)n2)cc1)C(=O)N[C@H](Cc1ccc(Nc2n[nH]c(N)n2)cc1)C(=O)N[C@@H](CC(C)C)C(=O)N[C@@H](CCCCNC(C)C)C(=O)N1CCC[C@H]1C(=O)NCC(N)=O (Ac-[d2Nal][dPhe(4-Cl)][d3Pal]S[Phe(4-NH(5-NH2triazol-3-yl))][X1]L[Lys(iPr)]PG-NH2) [listing 2 of 2 here] | 1 | 28 (≈ 17.5 µM) | 1 | –
15 | CC(=O)N[C@H](Cc1ccc2ccccc2c1)C(=O)N[C@H](Cc1ccc(Cl)cc1)C(=O)N[C@H](Cc1cccnc1)C(=O)N[C@@H](CO)C(=O)N[C@@H](Cc1ccc(Nc2n[nH]c(N)n2)cc1)C(=O)N[C@H](Cc1ccc(Nc2n[nH]c(N)n2)cc1)C(=O)N[C@@H](CC(C)C)C(=O)N[C@@H](CCCCNC(C)C)C(=O)N1CCC[C@H]1C(=O)N[C@H](C)C(N)=O (Ac-[d2Nal][dPhe(4-Cl)][d3Pal]S[Phe(4-NH(5-NH2triazol-3-yl))][X1]L[Lys(iPr)]P[dA]-NH2) [listing 1 of 2 here] | – | – | – | 9
16 | CC(=O)N[C@H](Cc1ccc2ccccc2c1)C(=O)N[C@H](Cc1ccc(Cl)cc1)C(=O)N[C@H](Cc1cccnc1)C(=O)N[C@@H](CO)C(=O)N[C@@H](Cc1ccc(Nc2n[nH]c(N)n2)cc1)C(=O)N[C@H](Cc1ccc(Nc2n[nH]c(N)n2)cc1)C(=O)N[C@@H](CC(C)C)C(=O)N[C@@H](CCCCNC(C)C)C(=O)N1CCC[C@H]1C(=O)N[C@H](C)C(N)=O (Ac-[d2Nal][dPhe(4-Cl)][d3Pal]S[Phe(4-NH(5-NH2triazol-3-yl))][X1]L[Lys(iPr)]P[dA]-NH2) [listing 2 of 2 here] | 0.5 and 1 | 224 (≈ 139 µM) | 1.3 | –
17 | CC(=O)N[C@H](Cc1ccc2ccccc2c1)C(=O)N[C@H](Cc1ccc(Cl)cc1)C(=O)N[C@H](Cc1cccnc1)C(=O)N[C@@H](CO)C(=O)N[C@@H](Cc1ccc(Nc2n[nH]c(N)n2)cc1)C(=O)N[C@H](Cc1ccc(Nc2n[nH]c(N)n2)cc1)C(=O)N(C)[C@@H](CC(C)C)C(=O)N[C@@H](CCCCNC(C)C)C(=O)N1CCC[C@H]1C(=O)N[C@H](C)C(N)=O (Ac-[d2Nal][dPhe(4-Cl)][d3Pal]S[Phe(4-NH(5-NH2triazol-3-yl))][X1][NMeL][Lys(iPr)]P[dA]-NH2) | 0.5 and 1 | 34 (≈ 20.9 µM) | 1.6 | –
